Calls of active or inactive are those of the source. No cut-off for these calls is given here.
Tests used:
[1] = biological target: T1, Toll-like receptor 1/2 (Homo sapiens) (UniProt O60603+Q15399); assay: Antagonist activity at TLR2/TLR1 in human THP1 cells assessed as reduction in diprovoci-induced TNF production at 50 uM pre-incubated for 1 hr before diprovocim stimulation for 4 hrs by ELISA method; format: cell-based
[2] = biological target: T1, Toll-like receptor 1/2 (Homo sapiens); assay: Antagonist activity at TLR2/TLR1 in human THP1 cells assessed as reduction in diprovoci-induced TNF production at 5 uM pre-incubated for 1 hr before diprovocim stimulation for 4 hrs by ELISA method; format: cell-based
[3] = species on record: Homo sapiens; assay: Agonist activity at human TLR2/TLR1 V339A mutant expressed in HEK293T cells coexpressing NF-kappaB-driven luciferase reporter at 100 nM after 6 hrs by luciferase reporter gene assay; format: cell-based
Outline: (§1)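 HEK293T cells stably carrying an NF-κB-driven luciferase reporter, in DMEM, were plated 18 h before transfection. They were co-transfected by lipofection with WT or point-mutant human TLR(2–1) and TLR(1–2) ectodomain/TIR-swap chimeras, and expression was checked by immunoblot. After 24 h, cells were stimulated for 6 h with 100 nM agonist or 20 or 50 ng/mL Pam3CSK4, then lysed for a luciferase read-out.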

[4] = species on record: Homo sapiens; assay: Agonist activity at human TLR1/TLR2 Y323A mutant expressed in HEK293T cells coexpressing NF-kappaB-driven luciferase reporter at 100 nM after 6 hrs by luciferase reporter gene assay; format: cell-based; outline: as §1
[5] = biological target: T2, Toll-like receptor 1 (Homo sapiens) (UniProt Q15399); assay: Induction of human TLR1 homodimerization expressed in insect Hi5 cells by size exclusion chromatography
T2 sequence (whole entry): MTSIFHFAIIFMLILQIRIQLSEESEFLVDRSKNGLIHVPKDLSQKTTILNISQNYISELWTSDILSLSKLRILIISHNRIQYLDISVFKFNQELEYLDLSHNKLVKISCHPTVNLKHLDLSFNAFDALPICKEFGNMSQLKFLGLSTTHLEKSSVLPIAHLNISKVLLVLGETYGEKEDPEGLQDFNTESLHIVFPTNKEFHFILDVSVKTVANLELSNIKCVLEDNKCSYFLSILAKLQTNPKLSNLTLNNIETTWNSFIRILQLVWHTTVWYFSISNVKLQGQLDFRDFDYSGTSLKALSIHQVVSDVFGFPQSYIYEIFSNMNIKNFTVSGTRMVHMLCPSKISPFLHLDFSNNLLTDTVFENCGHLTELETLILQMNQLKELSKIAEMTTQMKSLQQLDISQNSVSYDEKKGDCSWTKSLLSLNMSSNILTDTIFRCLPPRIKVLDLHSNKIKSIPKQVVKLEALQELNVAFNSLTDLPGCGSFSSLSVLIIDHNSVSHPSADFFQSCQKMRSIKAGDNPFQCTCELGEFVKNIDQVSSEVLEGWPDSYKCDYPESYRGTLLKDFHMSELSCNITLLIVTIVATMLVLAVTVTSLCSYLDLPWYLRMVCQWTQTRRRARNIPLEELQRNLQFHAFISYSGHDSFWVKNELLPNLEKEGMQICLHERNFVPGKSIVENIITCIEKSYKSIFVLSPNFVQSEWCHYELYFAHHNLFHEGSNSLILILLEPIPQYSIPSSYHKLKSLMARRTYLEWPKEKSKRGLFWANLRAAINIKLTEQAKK
Outline: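 Human TLR1 and TLR2 ectodomains were made in Hi5 insect cells, partially deglycosylated, and had the protein A tag cleaved by thrombin before purification. Protein at 1 μM (each alone, or both together) was incubated with 30 μM ligand in 25 mM HEPES pH 8.0, 150 mM NaCl, 10% DMSO for 4 h at room temperature. Dimer formation was then analysed by analytical gel filtration on Superdex 200.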

[6] = species on record: Homo sapiens; assay: Agonist activity at human TLR2/TLR1 H340A mutant expressed in HEK293T cells coexpressing NF-kappaB-driven luciferase reporter at 100 nM after 6 hrs by luciferase reporter gene assay; format: cell-based; outline: as §1
[7] = species on record: Homo sapiens; assay: Agonist activity at human TLR1/TLR2 Y332A mutant expressed in HEK293T cells coexpressing NF-kappaB-driven luciferase reporter at 100 nM after 6 hrs by luciferase reporter gene assay; format: cell-based; outline: as §1
[8] = species on record: Homo sapiens; assay: Agonist activity at human TLR1/TLR2 V348A mutant expressed in HEK293T cells coexpressing NF-kappaB-driven luciferase reporter at 100 nM after 6 hrs by luciferase reporter gene assay; format: cell-based; outline: as §1
[9] = species on record: Homo sapiens; assay: Agonist activity at human TLR2/TLR1 F312A mutant expressed in HEK293T cells coexpressing NF-kappaB-driven luciferase reporter at 100 nM after 6 hrs by luciferase reporter gene assay; format: cell-based; outline: as §1
[10] = species on record: Homo sapiens; assay: Agonist activity at human TLR2/TLR1 I319A mutant expressed in HEK293T cells coexpressing NF-kappaB-driven luciferase reporter at 100 nM after 6 hrs by luciferase reporter gene assay; format: cell-based; outline: as §1
[11] = species on record: Homo sapiens; assay: Agonist activity at human TLR1/TLR2 Y376 mutant expressed in HEK293T cells coexpressing NF-kappaB-driven luciferase reporter at 100 nM after 6 hrs by luciferase reporter gene assay; format: cell-based; outline: as §1
[12] = species on record: Homo sapiens; assay: Agonist activity at human TLR2/TLR1 W258A mutant expressed in HEK293T cells coexpressing NF-kappaB-driven luciferase reporter at 100 nM after 6 hrs by luciferase reporter gene assay; format: cell-based; outline: as §1
[13] = species on record: Homo sapiens; assay: Agonist activity at human TLR1/TLR2 D327A mutant expressed in HEK293T cells coexpressing NF-kappaB-driven luciferase reporter at 100 nM after 6 hrs by luciferase reporter gene assay; format: cell-based; outline: as §1
[14] = species on record: Homo sapiens; assay: Agonist activity at human TLR1/TLR2 L328A mutant expressed in HEK293T cells coexpressing NF-kappaB-driven luciferase reporter at 100 nM after 6 hrs by luciferase reporter gene assay; format: cell-based; outline: as §1
[15] = species on record: Homo sapiens; assay: Agonist activity at human TLR1/TLR2 Y325A mutant expressed in HEK293T cells coexpressing NF-kappaB-driven luciferase reporter at 100 nM after 6 hrs by luciferase reporter gene assay; format: cell-based; outline: as §1
[16] = species on record: Homo sapiens; assay: Agonist activity at human TLR1/TLR2 L350A mutant expressed in HEK293T cells coexpressing NF-kappaB-driven luciferase reporter at 100 nM after 6 hrs by luciferase reporter gene assay; format: cell-based; outline: as §1
[17] = species on record: Homo sapiens; assay: Agonist activity at human TLR2/TLR1 F314A mutant expressed in HEK293T cells coexpressing NF-kappaB-driven luciferase reporter at 100 nM after 6 hrs by luciferase reporter gene assay; format: cell-based; outline: as §1
[18] = species on record: Homo sapiens; assay: Agonist activity at human TLR1/TLR2 F349A mutant expressed in HEK293T cells coexpressing NF-kappaB-driven luciferase reporter at 100 nM after 6 hrs by luciferase reporter gene assay; format: cell-based; outline: as §1
[19] = species on record: Homo sapiens; assay: Agonist activity at human TLR2/TLR1 Y320A mutant expressed in HEK293T cells coexpressing NF-kappaB-driven luciferase reporter at 100 nM after 6 hrs by luciferase reporter gene assay; format: cell-based; outline: as §1

| Structure (SMILES) | inhibition [1] | inhibition [2] | Activity [3] | Activity [4] | Activity [5] | Activity [6] | Activity [7] | Activity [8] | Activity [9] | Activity [10] | Activity [11] | Activity [12] | Activity [13] | Activity [14] | Activity [15] | Activity [16] | Activity [17] | Activity [18] | Activity [19] |
| --- | --- | --- | --- | --- | --- | --- | --- | --- | --- | --- | --- | --- | --- | --- | --- | --- | --- | --- | --- |
| O=C(N[C@H]1C[C@@H]1c1ccccc1)[C@@H]1CN(C(=O)c2ccccc2)C[C@H]1C(=O)N[C@H]1C[C@@H]1c1ccccc1 | Active | Active |  |  |  |  |  |  |  |  |  |  |  |  |  |  |  |  |  |
| O=C(N[C@H]1C[C@@H]1c1ccccc1)[C@@H]1CN(C(=O)c2ccc(C(=O)N3C[C@@H](C(=O)N[C@H]4C[C@@H]4c4ccccc4)[C@H](C(=O)N[C@H]4C[C@@H]4c4ccccc4)C3)cc2)C[C@H]1C(=O)N[C@H]1C[C@@H]1c1ccccc1 |  |  | inactive | inactive | inactive | inactive | Active | inactive | Active | inactive | Active | inactive | Active | Active | inactive | Active | Active | inactive | inactive |

— ChEMBL document CHEMBL4392821
